From ChEMBL document CHEMBL4373701, “Semisynthetic Derivatives of Fradcarbazole A and Their Cytotoxicity against Acute Myeloid Leukemia Cell Lines” (J Nat Prod, 2019) come the findings set out here.

In general, IC50 refers to the concentration at which inhibition is half-maximal. Higher therefore signals a need for much substance.

The test system of one assay is K562. Put plainly: Antiproliferative activity against human K562 cells measured after 72 hrs by Celltiter-Glo assay. The class given is functional, cell-based. The following applies: K562, 72 h. For orientation: Cellular ATP, detected with luciferase, serves as a proxy for viable cell number.
The subject of a further assay is PBMC. The assay is described as follows: Cytotoxicity against human PBMC cells measured after 72 hrs by Celltiter-Glo assay. The class given is ADME, cell-based.
For assay [1], the system named is MV4-11. The assay is described as follows: Antiproliferative activity against human MV4-11 cells measured after 72 hrs by Celltiter-Glo assay. The class given is functional, cell-based. To be noted: MV4-11, 72 h.
The subject of the next assay is HL-60. The assay is described as follows: Antiproliferative activity against human HL60 cells measured after 72 hrs by Celltiter-Glo assay. The class given is functional, cell-based. To be noted: HL-60, 72 h.
The subject of assay [2] is MV4-11. The assay is described as follows: Cell cycle arrest in human MV4-11 cells assessed as accumulation at G0/G1 phase at 0.3 uM after 24 hrs by propidium iodide/RNase A staining based FACScalibur flow cytometry analysis (reference value: 50.04 %). The class given is functional. (In general: Flow cytometry measures light scatter and fluorescence of single cells or particles in a stream.)

The subject of assay [3] is MV4-11. Put plainly: Cell cycle arrest in human MV4-11 cells assessed as accumulation at G0/G1 phase at 0.6 uM after 24 hrs by propidium iodide/RNase A staining based FACScalibur flow cytometry analysis (reference value: 50.04 %). The format is functional.
Assay [4] has as its system MV4-11. Put plainly: Cell cycle arrest in human MV4-11 cells assessed as accumulation at S phase at 0.3 uM after 24 hrs by propidium iodide/RNase A staining based FACScalibur flow cytometry analysis (reference value: 29.92 %). The class given is functional.
For assay [5], the system named is MV4-11. Put plainly: Induction of apoptosis in human MV4-11 cells assessed as decrease in phosphorylated-FLT3 expression after 24 hrs by Western blot analysis. The format is functional, cell-based. The procedure, abridged:
(§1)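 MV4-11 cells (RPMI-1640, 10% FBS, 37 °C, 5% CO2) exposed 24 h to 0.15, 0.3 or 0.6 μM. Lysed in RIPA buffer, protein measured by BCA, 40 μg run on SDS-PAGE and blotted to nitrocellulose. Primary antibodies overnight at 4 °C, HRP anti-rabbit IgG secondary 1 h at rt. Bands detected by ECL.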

For assay [6], the system named is MV4-11. The assay is described as follows: Cell cycle arrest in human MV4-11 cells assessed as accumulation at S phase at 0.15 uM after 24 hrs by propidium iodide/RNase A staining based FACScalibur flow cytometry analysis (reference value: 29.92 %). The format is functional.
Assay [7] has as its system MV4-11. Put plainly: Cell cycel arrest in human MV4-11 cells assessed as decrease in CDK2 expression at 0.15 to 0.6 uM after 24 hrs by Western blot analysis. The format is functional, cell-based. An outline of the steps: as §1
In assay [8] the test system is MV4-11. The assay is described as follows: Cell cycle arrest in human MV4-11 cells assessed as accumulation at G2/M phase at 0.3 uM after 24 hrs by propidium iodide/RNase A staining based FACScalibur flow cytometry analysis (reference value: 10.58 %). The format is functional.
In assay [9] the test system is MV4-11. Put plainly: Cell cycle arrest in human MV4-11 cells assessed as accumulation at G2/M phase at 0.15 uM after 24 hrs by propidium iodide/RNase A staining based FACScalibur flow cytometry analysis (reference value: 10.58 %). The class given is functional.
Assay [10] relates to MV4-11. Put plainly: Cell cycle arrest in human MV4-11 cells assessed as accumulation at S phase at 0.6 uM after 24 hrs by propidium iodide/RNase A staining based FACScalibur flow cytometry analysis (reference value: 29.92 %). The format is functional.
Assay [11] deals with MV4-11. The assay is described as follows: Cell cycle arrest in human MV4-11 cells assessed as accumulation at G2/M phase at 0.6 uM after 24 hrs by propidium iodide/RNase A staining based FACScalibur flow cytometry analysis (reference value: 10.58 %). The class given is functional.
In assay [12] the test system is MV4-11. The assay is described as follows: Induction of apoptotic cell death in human MV4-11 cells at 0.3 uM after 24 hrs by DAPI-based TUNEL assay. The format is functional. An outline of the steps: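 MV4-11 cells held at 0.3 μM for 24 h, then processed with a one-step TUNEL kit. DNA counterstained with DAPI. Green apoptotic cells seen by fluorescence microscopy, excitation 450−500 nm, emission 515−565 nm.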

Assay [13] has as its system MV4-11. Put plainly: Induction of apoptosis in human MV4-11 cells assessed as decrease in c-kit expression after 24 hrs by Western blot analysis. The format is functional, cell-based. An outline of the steps: as §1
Background: Immunoblotting shows a protein as a band on a membrane.

In assay [14] the test system is MV4-11. Put plainly: Cell cycle arrest in human MV4-11 cells assessed as accumulation at G0/G1 phase at 0.15 uM after 24 hrs by propidium iodide/RNase A staining based FACScalibur flow cytometry analysis (reference value: 50.04 %). The format is functional.
The subject of assay [15] is MV4-11. Put plainly: Induction of apoptosis in human MV4-11 cells assessed as decrease in FLT3 expression after 24 hrs by Western blot analysis. The format is functional, cell-based. The procedure, abridged:
as §1

Active and inactive are the calls of the source. The rule behind the calls is not given here.

Turning to `CO[C@@H]1[C@H](N(C)c2ncc(-c3c[nH]c4ccccc34)s2)C[C@H]2O[C@]1(C)n1c3ccccc3c3c4c(c5c6ccccc6n2c5c31)C(=O)NC4`, the IC50 is > 10 µM in the assay with K562, > 10 µM in the assay on PBMC, 0.4 µM in the assay on MV4-11 [1] and > 10 µM with HL-60.

Turning to `CO[C@@H]1[C@H](N(C)c2ncc(-c3c[nH]c4ccc(F)cc34)s2)C[C@H]2O[C@]1(C)n1c3ccccc3c3c4c(c5c6cc(Br)ccc6n2c5c31)C(=O)NC4`, the IC50 was > 10 µM in the assay on K562, > 10 µM in the assay on PBMC, 0.96 µM in the assay on MV4-11 [1] and > 10 µM in the assay on HL-60.

For `CO[C@@H]1[C@H](N(C)c2ncc(-c3c[nH]c4ccc(F)cc34)s2)C[C@H]2O[C@]1(C)n1c3ccccc3c3c4c(c5c6ccccc6n2c5c31)C(=O)NC4`, the concentration for half-maximal inhibition (IC50) is > 10 µM with K562, > 10 µM in the assay with PBMC, 0.51 µM in the assay with MV4-11 [1] and > 10 µM in the assay on HL-60.

`CO[C@@H]1[C@H](N(C)c2ncc(-c3c[nH]c4ccc(Br)cc34)s2)C[C@H]2O[C@]1(C)n1c3ccccc3c3c4c(c5c6ccccc6n2c5c31)C(=O)NC4`: the IC50 is > 10 µM in the assay on K562, > 10 µM in the assay on PBMC, 0.41 µM in the assay with MV4-11 [1] and > 10 µM with HL-60.

Regarding `COc1ccc2[nH]cc(-c3cnc(N(C)[C@@H]4C[C@H]5O[C@@](C)([C@@H]4OC)n4c6ccccc6c6c7c(c8c9ccccc9n5c8c64)C(=O)NC7)s3)c2c1`, the IC50 is > 10 µM in the assay with K562, > 10 µM in the assay on PBMC, 0.36 µM in the assay with MV4-11 [1] and > 10 µM in the assay with HL-60.

`CO[C@@H]1[C@H](N(C)c2ncc(-c3c[nH]c4ccc(Br)cc34)s2)C[C@H]2O[C@]1(C)n1c3ccccc3c3c4c(c5c6cc(Cl)ccc6n2c5c31)C(=O)NC4`: the IC50 with K562 is > 10 µM; with PBMC, > 10 µM; with MV4-11 [1], 0.43 µM; in the assay on HL-60 it was > 10 µM.

Turning to `CO[C@@H]1[C@H](N(C)c2ncc(-c3c[nH]c4ccc(F)cc34)s2)C[C@H]2O[C@]1(C)n1c3ccccc3c3c4c(c5c6cc(Cl)ccc6n2c5c31)C(=O)NC4`, the Activity in the assay with MV4-11 [2] was 72.68%; in the assay on MV4-11 [3], 87.75%; in the assay with MV4-11 [4], 9.23%; in the assay on MV4-11 [5], “Dose-dependent effect”; with MV4-11 [6], 20.19%; in the assay on MV4-11 [8], 6.6%. For the same molecule, the Activity in the assay with MV4-11 [9] was 10.04%; with MV4-11 [10] it was 10.18%; in the assay with MV4-11 [11], 0.45%; in the assay on MV4-11 [13], “Dose-dependent effect”; with MV4-11 [14] it was 60.59%; in the assay with MV4-11 [15] it was “Dose-dependent effect”. Moreover, the IC50 with K562 was > 10 µM; in the assay with PBMC it was > 10 µM; in the assay on MV4-11 [1], 0.32 µM; in the assay with HL-60, > 10 µM. Besides, the result in the assay on MV4-11 [7] and in the assay with MV4-11 [12] was Active.

Consider `CO[C@@H]1[C@H](N(C)c2ncc(-c3c[nH]c4ccc(Cl)cc34)s2)C[C@H]2O[C@]1(C)n1c3ccccc3c3c4c(c5c6cc(Br)ccc6n2c5c31)C(=O)NC4`, for which the IC50 is > 10 µM with K562, > 10 µM with PBMC, 0.7 µM in the assay with MV4-11 [1] and > 10 µM with HL-60.

As to `CO[C@@H]1[C@H](N(C)c2ncc(-c3c[nH]c4ccc(Cl)cc34)s2)C[C@H]2O[C@]1(C)n1c3ccccc3c3c4c(c5c6ccccc6n2c5c31)C(=O)NC4`, the IC50 is > 10 µM in the assay on K562, > 10 µM in the assay on PBMC, 0.42 µM with MV4-11 [1] and > 10 µM in the assay on HL-60.

On to `COc1ccc2[nH]cc(-c3cnc(N(C)[C@@H]4C[C@H]5O[C@@](C)([C@@H]4OC)n4c6ccccc6c6c7c(c8c9cc(Cl)ccc9n5c8c64)C(=O)NC7)s3)c2c1`, for which the IC50 in the assay with K562 is > 10 µM; with PBMC, > 10 µM; with MV4-11 [1] it was 0.44 µM; in the assay on HL-60, > 10 µM.

On to `CO[C@@H]1[C@H](N(C)c2ncc(-c3c[nH]c4ccc(Br)cc34)s2)C[C@H]2O[C@]1(C)n1c3ccccc3c3c4c(c5c6cc(Br)ccc6n2c5c31)C(=O)NC4`, for which the IC50 in the assay on K562 is > 10 µM; with PBMC, > 10 µM; in the assay on MV4-11 [1], 0.39 µM; with HL-60 it was > 10 µM.

Consider `CO[C@@H]1[C@H](N(C)c2ncc(-c3c[nH]c4ccc(Cl)cc34)s2)C[C@H]2O[C@]1(C)n1c3ccccc3c3c4c(c5c6cc(Cl)ccc6n2c5c31)C(=O)NC4`, for which the IC50 with K562 is > 10 µM; with PBMC, > 10 µM; in the assay on MV4-11 [1], 0.59 µM; with HL-60, > 10 µM.

On to `COc1ccc2[nH]cc(-c3cnc(N(C)[C@@H]4C[C@H]5O[C@@](C)([C@@H]4OC)n4c6ccccc6c6c7c(c8c9cc(Br)ccc9n5c8c64)C(=O)NC7)s3)c2c1`, for which the IC50 was > 10 µM in the assay on K562, > 10 µM in the assay on PBMC, 0.51 µM with MV4-11 [1] and > 10 µM in the assay with HL-60.

With `CO[C@@H]1[C@H](N(C)c2ncc(-c3c[nH]c4ccccc34)s2)C[C@H]2O[C@]1(C)n1c3ccccc3c3c4c(c5c6cc(Cl)ccc6n2c5c31)C(=O)NC4`, the IC50 in the assay with K562 is > 10 µM; with PBMC, > 10 µM; in the assay with MV4-11 [1], 0.56 µM; with HL-60, > 10 µM.

With `CO[C@@H]1[C@H](N(C)c2ncc(-c3c[nH]c4ccccc34)s2)C[C@H]2O[C@]1(C)n1c3ccccc3c3c4c(c5c6cc(Br)ccc6n2c5c31)C(=O)NC4`, the IC50 is > 10 µM in the assay with K562, > 10 µM in the assay with PBMC, 0.36 µM with MV4-11 [1] and > 10 µM in the assay with HL-60.
